Series [1] in a line: AUC (0 to t) in male Sprague-Dawley rat at 0.5 mg/kg, iv measured for 36 hrs by LC-MS/MS analysis. The series is classed as ADME, organism-based. Also on record: time 36 hrs, dose 0.5 mg/kg. Conditions: in vivo. Summed up:
(§1)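 Sprague-Dawley rats (200–220 g), three per sex per route, were dosed at 0.5 mg/kg IV or 5 mg/kg PO in DMSO/Tween-80/water (1:5:94). Heparinized blood was drawn from 5 min to 36 h after IV dosing and from 1 h to 36 h after oral dosing. Plasma was deproteinized with methanol (2% HCl) plus carbamazepine internal standard, measured by LC-MS/MS, and reported as mean ± SD.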

A short description of series [2]: AUC (0 to t) in female Sprague-Dawley rat at 5 mg/kg, po measured for 36 hrs by LC-MS/MS analysis. The series is classed as ADME, organism-based. Also on record: dose 5 mg/kg, time 36 hrs. Conditions: in vivo. Summed up:
as §1

The nature of series [3]: Tmax in female Sprague-Dawley rat at 5 mg/kg, po measured for 36 hrs by LC-MS/MS analysis. The note with it: in vivo. The series is classed as ADME, organism-based. Summed up: (§2)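 Sprague-Dawley rats (200–220 g), three males and three females per route group. Dosed 5 mg/kg orally or 0.5 mg/kg IV as a solution in DMSO/T-80/H2O (1:5:94 by volume). Heparinized blood was drawn from 5 min to 36 h after IV and 1–36 h after oral dosing. Plasma was protein-precipitated with methanol (2% HCl) plus carbamazepine internal standard and assayed by LC-MS/MS. Parameters were taken from concentration-time data; n = 3 per sex, mean ± SD.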

Series [4] can be described thus: Half life in male Sprague-Dawley rat at 0.5 mg/kg, iv measured for 36 hrs by LC-MS/MS analysis. Format: ADME, organism-based. Conditions: in vivo.
Series [5] can be described thus: MRT(0 to t) in female Sprague-Dawley rat at 0.5 mg/kg, iv measured for 36 hrs by LC-MS/MS analysis. The series is classed as ADME, organism-based. Conditions: in vivo.
Series [6] can be described thus: Oral bioavailability in female Sprague-Dawley rat at 5 mg/kg measured for 36 hrs by LC-MS/MS analysis. Format: ADME, organism-based. The note with it: in vivo. An outline of the steps:
as §2

The subject of series [7] is MDA-MB-231. The series can be described thus: Induction of apoptosis in human MDA-MB-231 cells assessed as PARP cleavage at 0.5 uM measured after 6 hrs by western blot assay relative to Di(1H-indol-3-yl)(4-(trifluoromethyl)phenyl)methylium methanesulfonate. Format: functional. Summed up: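 MDA-MB-231 in DMEM with 10% FBS, 0.5 µM for 6 h, then PARP western blot with 1:1000 primary antibodies and ECL. Cleaved PARP/PARP band intensity ratio expressed relative to the reference methylium methanesulfonate, whose ratio was set to 1. Mean ± SD, n = 3.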
A general note: A western blot detects proteins with antibodies after separation by electrophoresis.

The test system of series [8] is BT-549. The series can be described thus: Induction of apoptosis in human BT-549 cells assessed as PARP cleavage at 0.5 uM measured after 6 hrs by western blot assay. Format: functional, cell-based. An outline of the steps:
(§3)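 Cells exposed to 0.5 µM for 6 h. Lysates resolved by SDS-PAGE and blotted to PVDF, blocked in 5% milk/TBST, probed with primary antibodies at 1:1000, ECL detection. Apoptosis scored as the densitometric ratio of cleaved PARP band to intact PARP band; mean ± SD, n = 3.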

Series [9] concerns SW-620. The series can be described thus: Induction of apoptosis in human SW-620 cells assessed as PARP cleavage at 0.5 uM measured after 6 hrs by western blot assay. The series is classed as functional, cell-based. Summed up:
as §3

Series [10] concerns MEF. The series can be described thus: Induction of apoptosis in mouse MEF cells lacking Nur77 assessed as PARP cleavage at 0.5 uM measured after 6 hrs by western blot assay. The series is classed as functional, cell-based. Summed up:
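Wild-type, Nur77−/− or Bcl-2−/− mouse embryonic fibroblasts grown in DMEM with 10% FBS and treated with 0.5 µM for 6 h. PARP cleavage detected by western blot, primary antibodies at 1:1000, ECL.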

A short description of series [11]: AUC (0 to t) in male/female Sprague-Dawley rat at 5 mg/kg, po measured for 36 hrs by LC-MS/MS analysis. The series is classed as ADME, organism-based. Also on record: dose 5 mg/kg, time 36 hrs. The note with it: both, in vivo. An outline of the steps:
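Four Sprague-Dawley rats per route (2 male, 2 female; 200–220 g) received 0.5 mg/kg IV or 5 mg/kg PO in DMSO/Tween-80/water (1:5:94). Heparinized blood was taken at 5 min–36 h after IV dosing and at 0.5, 1, 3, 4, 6, 8, 10, 12, 24 and 36 h after oral dosing. Methanol (2% HCl) precipitation with carbamazepine internal standard preceded LC-MS/MS; values are mean ± SD.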

Series [12] is described as follows: Clearance in male/female Sprague-Dawley rat at 0.5 mg/kg, iv measured for 36 hrs by LC-MS/MS analysis. Format: ADME, organism-based. Conditions: both, in vivo.
Series [13] can be described thus: Oral bioavailability in male/female Sprague-Dawley rat at 5 mg/kg measured for 36 hrs by LC-MS/MS analysis. The note with it: both, in vivo. The series is classed as ADME, organism-based. Summed up:
(§4)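 Sprague-Dawley rats (200–220 g), four per route group (2 male, 2 female), given 0.5 mg/kg IV or 5 mg/kg orally in DMSO/T-80/H2O (1:5:94). Heparinized blood was sampled at 5 min–36 h after IV and at 0.5, 1, 3, 4, 6, 8, 10, 12, 24 and 36 h after oral dosing. Plasma was methanol (2% HCl)-precipitated with carbamazepine internal standard and quantified by LC-MS/MS. Parameters reported as mean ± SD.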

A short description of series [14]: MRT(0 to t) in male/female Sprague-Dawley rat at 0.5 mg/kg, iv measured for 36 hrs by LC-MS/MS analysis. Format: ADME, organism-based. Conditions: in vivo. An outline of the steps:
as §4

The nature of series [15]: MRT(0 to t) in male/female Sprague-Dawley rat at 5 mg/kg, po measured for 36 hrs by LC-MS/MS analysis. Format: ADME, organism-based. The note with it: both, in vivo. Summed up:
as §4

The source made the active and inactive calls.

As usually defined, the AUC(0-t) is exposure summed from dosing to a finite time, without extrapolation to infinity. A low value points to low exposure. Broadly, the Tmax is the time from dosing to the highest level. One may read the half-life as the time needed for the level to fall by half in the phase considered. What is called MRT is a mean duration of stay, worked out from the concentration-time curve. For orientation: bioavailability means dose-corrected exposure relative to a reference, in per cent. Usually clearance stands for a measure of how efficiently the substance is removed, as volume per time. Read a low clearance as a low capacity for elimination. The term MRT last denotes the average time that molecules of a dose stay in the body.

For `CS(=O)(=O)[O-].FC(F)(F)c1ccc([C+](c2c[nH]c3ccccc23)c2c[nH]c3ccccc23)cc1`, the AUC(0-t) at 36 h in series [1] is 1120 ng·h/mL; in [2], 3950 ng·h/mL. The Tmax in [3] stood at 5.33 h. In [4], this compound had a half-life of 4.05 h. The compound further returned an MRT in series [5] of 3.59 h. Moreover, in series [6], the bioavailability is 22.8%.

As for `CS(=O)(=O)[O-].Cn1cc([C+](c2ccc(C(F)(F)F)cc2)c2c[nH]c3ccccc23)c2ccccc21`, in [7], the “fold change (FC)” value was found to be 8.93. The outcome in [8] and in [9] was Active. Moreover, the outcome in [10] was inactive. In addition, in [11], the AUC(0-t) at 36 h was found to be 734 ng·h/mL. Further, the clearance in series [12] was 17 mL/min/kg. This compound yielded a bioavailability in series [13] of 14.6%. In addition, the MRT in series [14] was 0.56 h. In addition, the MRT last at 36 h in [15] is 9.59 h.

(Values after ChEMBL document CHEMBL4819003, “Optimization of novel oxidative DIMs as Nur77 modulators of the Nur77-Bcl-2 apoptotic pathway” (Eur J Med Chem, 2021).)
